Experimental data taken from ChEMBL document CHEMBL1955763, “Antimicrobial activity of sulfonamides containing 5-chloro-2-hydroxybenzaldehyde and 5-chloro-2-hydroxybenzoic acid scaffold” (Eur J Med Chem, 2012).
In brackets after ≈: the same amount, converted by molar mass.

Legend:
Type in all cases: functional
[1] = test system: Mycobacterium tuberculosis; experiment: Antimycobacterial activity against Mycobacterium tuberculosis H37Rv 331/88 after 14 days; conditions: H37Rv 331/88, 336 h
[2] = test system: Mycobacterium tuberculosis; experiment: Antimycobacterial activity against Mycobacterium tuberculosis H37Rv 331/88 after 21 days; conditions: H37Rv 331/88, 504 h
Method in brief: (§1)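 Micromethod in Sula semisynthetic medium, with compounds added as DMSO solutions over a two-fold series from 1000 down to 1. Inoculum for M. avium 330/88 was a 10⁻⁵ dilution. Plates were incubated at 37 °C and MIC was read after 14 and 21 days.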

Mycobacterium avium [3] = experiment: Antimycobacterial activity against isoniazid-, rifampicin-, ofloxacin-, ethambutol-resistant Mycobacterium avium 330/88 after 14 days; conditions: 330/88, 336 h; method in brief: as §1
Mycobacterium avium [4] = experiment: Antimycobacterial activity against isoniazid-, rifampicin-, ofloxacin-, ethambutol-resistant Mycobacterium avium 330/88 after 21 days; conditions: 330/88, 504 h; method in brief: as §1
Mycobacterium kansasii [5] = experiment: Antimycobacterial activity against Mycobacterium kansasii 235/80 after 7 days; conditions: 235/80, 168 h
Method in brief: (§2)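 Micromethod MIC in Sula semisynthetic medium, with compounds added as DMSO solutions at […]. Incubation at 37 °C. Inocula: M. kansasii 235/80 at dilution 10⁻⁴, clinical isolate 6509/96 at 10⁻⁵.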

Mycobacterium kansasii [6] = experiment: Antimycobacterial activity against Mycobacterium kansasii 235/80 after 14 days; conditions: 235/80, 336 h; method in brief: as §2
Mycobacterium kansasii [7] = experiment: Antimycobacterial activity against Mycobacterium kansasii 235/80 after 21 days; conditions: 235/80, 504 h; method in brief: as §2
Mycobacterium kansasii [8] = experiment: Antimycobacterial activity against Mycobacterium kansasii 6509/96 after 7 days; conditions: 6509/96, 168 h; method in brief: as §2
Mycobacterium kansasii [9] = experiment: Antimycobacterial activity against Mycobacterium kansasii 6509/96 after 14 days; conditions: 6509/96, 336 h; method in brief: as §2
Mycobacterium kansasii [10] = experiment: Antimycobacterial activity against Mycobacterium kansasii 6509/96 after 21 days; conditions: 6509/96, 504 h; method in brief: as §2
Staphylococcus aureus [11] = experiment: Antibacterial activity against Staphylococcus aureus CCM 4516/08 after 24 hrs by broth microdilution method; conditions: CCM 4516/08, 24 h
Method in brief: (§3)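 Microdilution broth method modified from M07-A07, in Mueller-Hinton broth at pH 7.4 (±0.2). Compounds were dissolved in DMSO. Inoculum was made in sterile water to 0.5 McFarland (1.5 × 10⁸ CFU/mL). MIC was taken as IC₉₀, meaning ≥90% growth reduction versus the drug-free control. Growth was read visually and by absorbance at 540 nm.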

Staphylococcus aureus [12] = experiment: Antibacterial activity against Staphylococcus aureus CCM 4516/08 after 48 hrs by broth microdilution method; conditions: CCM 4516/08, 48 h
Method in brief: (§4)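 Broth microdilution modified from standard M07-A07 in Mueller-Hinton broth at pH 7.4 (±0.2). Compounds were dissolved in DMSO. Inoculum in sterile water was adjusted to 0.5 McFarland (1.5 × 10⁸ CFU/mL). MIC was taken as IC₉₀, i.e. ≥90% growth reduction versus control, read visually and spectrophotometrically at 540 nm.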

Staphylococcus aureus [13] = experiment: Antibacterial activity against methicillin-resistant Staphylococcus aureus H 5996/08 after 24 hrs by broth microdilution method; conditions: H 5996/08, 24 h; method in brief: as §3
Staphylococcus aureus [14] = experiment: Antibacterial activity against methicillin-resistant Staphylococcus aureus H 5996/08 after 48 hrs by broth microdilution method; conditions: H 5996/08, 48 h; method in brief: as §3
[15] = test system: Staphylococcus epidermidis; experiment: Antibacterial activity against methicillin-resistant Staphylococcus epidermidis H 6966/08 after 24 hrs by broth microdilution method; conditions: H 6966/08, 24 h; method in brief: as §3
[16] = test system: Staphylococcus epidermidis; experiment: Antibacterial activity against methicillin-resistant Staphylococcus epidermidis H 6966/08 after 48 hrs by broth microdilution method; conditions: H 6966/08, 48 h; method in brief: as §3
Trichosporon asahii = experiment: Antifungal activity against Trichosporon asahii 1188 after 24 hrs by broth microdilution method; conditions: Trichosporon asahii, 1188, 24 h
Method in brief: (§5)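 Microdilution broth per CLSI M27-A3 (yeasts) or M38-A2 (moulds) in RPMI 1640 with glutamine, buffered to pH 7.0 with 0.165 mol MOPS. Compounds were in DMSO. Final inoculum was 5 × 10³ ± 0.2 CFU/mL. Other conditions matched the antibacterial assay, with MIC as IC₉₀ read visually and at 540 nm. Determined twice, in duplicate.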

Aspergillus fumigatus = experiment: Antifungal activity against Aspergillus fumigatus 231 after 24 hrs by broth microdilution method; conditions: Aspergillus fumigatus, 231, 24 h; method in brief: as §5
Lichtheimia corymbifera = experiment: Antifungal activity against Absidia corymbifera 272 after 24 hrs by broth microdilution method; conditions: Lichtheimia corymbifera, 272, 24 h; method in brief: as §5
[17] = test system: Trichophyton mentagrophytes; experiment: Antifungal activity against Trichophyton mentagrophytes 445 after 24 hrs by broth microdilution method; conditions: Trichophyton mentagrophytes, 445, 24 h
Candida albicans = experiment: Antifungal activity against Candida albicans ATCC 44857 after 24 hrs by broth microdilution method; conditions: ATCC 44857, 24 h; method in brief: as §5
Candida tropicalis = experiment: Antifungal activity against Candida tropicalis 156 after 24 hrs by broth microdilution method; conditions: Candida tropicalis, 156, 24 h; method in brief: as §5
Nakaseomyces glabratus = experiment: Antifungal activity against Candida glabrata 20/I after 24 hrs by broth microdilution method; method in brief: as §5
Pichia kudriavzevii = experiment: Antifungal activity against Candida krusei E58 after 24 hrs by broth microdilution method; conditions: E58, 24 h; method in brief: as §5
Escherichia coli = experiment: Antibacterial activity against Escherichia coli CCM 4517 after 24 hrs by broth microdilution method; conditions: CCM 4517, 24 h; method in brief: as §4

Row | SMILES | MIC [1] [µM] | MIC [2] [µM] | MIC (Mycobacterium avium [3]) [µM] | MIC (Mycobacterium avium [4]) [µM] | MIC (Mycobacterium kansasii [5]) [µM] | MIC (Mycobacterium kansasii [6]) [µM] | MIC (Mycobacterium kansasii [7]) [µM] | MIC (Mycobacterium kansasii [8]) [µM] | MIC (Mycobacterium kansasii [9]) [µM] | MIC (Mycobacterium kansasii [10]) [µM] | MIC (Staphylococcus aureus [11]) [µM] | MIC (Staphylococcus aureus [12]) [µM] | MIC (Staphylococcus aureus [13]) [µM] | MIC (Staphylococcus aureus [14]) [µM] | MIC [15] [µM] | MIC [16] [µM] | MIC (Trichosporon asahii) [µM] | MIC (Aspergillus fumigatus) [µM] | MIC (Lichtheimia corymbifera) [µM] | MIC [17] [µM] | further results
1 | O=C(Nc1ccc(S(=O)(=O)Nc2ncccn2)cc1)c1cc(Cl)ccc1O | 125 (≈ 50.6 µg/mL) | 250 (≈ 101 µg/mL) | 62.5 (≈ 25.3 µg/mL) | 62.5 (≈ 25.3 µg/mL) | 4 (≈ 1.62 µg/mL) | 8 (≈ 3.24 µg/mL) | 16 (≈ 6.48 µg/mL) | 4 (≈ 1.62 µg/mL) | 8 (≈ 3.24 µg/mL) | 8 (≈ 3.24 µg/mL) | 125 (≈ 50.6 µg/mL) | 125 (≈ 50.6 µg/mL) | 31.2 (≈ 12.7 µg/mL) | 31.2 (≈ 12.7 µg/mL) | > 500 | > 500 |  |  |  |  | 
2 | Cc1cc(NS(=O)(=O)c2ccc(/N=C/c3cccc(Cl)c3)cc2)no1 | 62.5 (≈ 23.5 µg/mL) | 125 (≈ 47 µg/mL) | 32 (≈ 12 µg/mL) | 62.5 (≈ 23.5 µg/mL) | 4 (≈ 1.5 µg/mL) | 8 (≈ 3.01 µg/mL) | 8 (≈ 3.01 µg/mL) | 4 (≈ 1.5 µg/mL) | 4 (≈ 1.5 µg/mL) | 4 (≈ 1.5 µg/mL) | 31.2 (≈ 11.7 µg/mL) | 62.5 (≈ 23.5 µg/mL) | 31.2 (≈ 11.7 µg/mL) | 62.5 (≈ 23.5 µg/mL) | > 500 | > 500 | 500 (≈ 188 µg/mL) | 500 (≈ 188 µg/mL) | 500 (≈ 188 µg/mL) | 500 (≈ 188 µg/mL) | MIC (Candida albicans): 500 µM (≈ 188 µg/mL); MIC (Candida tropicalis): 500 µM (≈ 188 µg/mL); MIC (Nakaseomyces glabratus): 500 µM (≈ 188 µg/mL); MIC (Pichia kudriavzevii): 500 µM (≈ 188 µg/mL)
3 | Cc1cc(NS(=O)(=O)c2ccc(NC(=O)c3cccc(Cl)c3)cc2)no1 | 500 (≈ 196 µg/mL) | 500 (≈ 196 µg/mL) | 500 (≈ 196 µg/mL) | 500 (≈ 196 µg/mL) | 2 (≈ 0.784 µg/mL) | 8 (≈ 3.13 µg/mL) | 8 (≈ 3.13 µg/mL) | 8 (≈ 3.13 µg/mL) | 8 (≈ 3.13 µg/mL) | 8 (≈ 3.13 µg/mL) | > 500 | > 500 | > 500 | > 500 | > 500 | > 500 | 500 (≈ 196 µg/mL) | 500 (≈ 196 µg/mL) | 500 (≈ 196 µg/mL) | 500 (≈ 196 µg/mL) | MIC (Candida albicans): 500 µM (≈ 196 µg/mL); MIC (Candida tropicalis): 500 µM (≈ 196 µg/mL); MIC (Nakaseomyces glabratus): 500 µM (≈ 196 µg/mL); MIC (Pichia kudriavzevii): 500 µM (≈ 196 µg/mL)
4 | Cc1cc(NS(=O)(=O)c2ccc(NC(=O)c3cc(Cl)ccc3O)cc2)no1 | 125 (≈ 51 µg/mL) | 250 (≈ 102 µg/mL) | 62.5 (≈ 25.5 µg/mL) | 125 (≈ 51 µg/mL) | 8 (≈ 3.26 µg/mL) | 16 (≈ 6.53 µg/mL) | 16 (≈ 6.53 µg/mL) | 8 (≈ 3.26 µg/mL) | 8 (≈ 3.26 µg/mL) | 8 (≈ 3.26 µg/mL) | 125 (≈ 51 µg/mL) | 125 (≈ 51 µg/mL) | 15.6 (≈ 6.37 µg/mL) | 31.2 (≈ 12.7 µg/mL) | > 500 | > 500 | 500 (≈ 204 µg/mL) | 500 (≈ 204 µg/mL) | 500 (≈ 204 µg/mL) | 500 (≈ 204 µg/mL) | MIC (Escherichia coli): 250 µM (≈ 102 µg/mL); MIC (Candida albicans): 500 µM (≈ 204 µg/mL); MIC (Candida tropicalis): 500 µM (≈ 204 µg/mL); MIC (Nakaseomyces glabratus): 500 µM (≈ 204 µg/mL); MIC (Pichia kudriavzevii): 500 µM (≈ 204 µg/mL)
5 | Cc1cc(C)nc(NS(=O)(=O)c2ccc(/N=C/c3cc(Cl)ccc3O)cc2)n1 | 250 (≈ 104 µg/mL) | 500 (≈ 208 µg/mL) | 62.5 (≈ 26.1 µg/mL) | 125 (≈ 52.1 µg/mL) | 62.5 (≈ 26.1 µg/mL) | 125 (≈ 52.1 µg/mL) | 250 (≈ 104 µg/mL) | 125 (≈ 52.1 µg/mL) | 125 (≈ 52.1 µg/mL) | 250 (≈ 104 µg/mL) | 250 (≈ 104 µg/mL) | 500 (≈ 208 µg/mL) | 125 (≈ 52.1 µg/mL) | 250 (≈ 104 µg/mL) | > 500 | > 500 | > 125 | > 125 | > 125 | > 125 | MIC (Escherichia coli): 500 µM (≈ 208 µg/mL); MIC (Candida albicans): > 125 µM; MIC (Candida tropicalis): > 125 µM; MIC (Nakaseomyces glabratus): > 125 µM; MIC (Pichia kudriavzevii): > 125 µM
6 | Cc1cc(C)nc(NS(=O)(=O)c2ccc(N)cc2)n1 [SULFAMETHAZINE] | 62.5 (≈ 17.4 µg/mL) | 125 (≈ 34.8 µg/mL) | 32 (≈ 8.91 µg/mL) | 62.5 (≈ 17.4 µg/mL) | 16 (≈ 4.45 µg/mL) | 32 (≈ 8.91 µg/mL) | 125 (≈ 34.8 µg/mL) | 16 (≈ 4.45 µg/mL) | 16 (≈ 4.45 µg/mL) | 32 (≈ 8.91 µg/mL) | 500 (≈ 139 µg/mL) | > 500 | 500 (≈ 139 µg/mL) | > 500 | > 500 | > 500 |  |  |  |  | 
